# Screening data (PubChem BioAssay)
# NRP1-CendR mod = modulators of CendR peptide binding to human neuropilin-1. inhibition, % at 25 µM. FAM-RPARPAR peptide binding to NRP-1, fluorescence polarization. 0.85% of 360,000 active. O14786;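 active = inhibition or corrected inhibition above about 18%, plus a signal ratio from 0.5 to 1.5, limit read from the data, passing the limit was not always enough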
# Arr AP2 block = human beta-arrestin and AP2 interaction inhibition; 0.31% of 340,000 active; AID 504490; FITC-arrestin peptide / GST-AP2 beads, flow cytometry; AP2 beta2 appendage carries R879A mutation; inhibition, % at 10 µM;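 active = inhibition above a set limit, near 3 SD of compounds lacking own fluorescence, cut at about 54% in these data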
#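 test system = AP2 appendage R879A on GSH beads | buffer or medium = PBS plus Tween 20 (0.05%) and BSA (0.1%) | incubation = 12 min plus 1 h, RT | detection = bead flow cytometry, FITC channel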
# Exocytosis inh = lytic granule exocytosis inhibition | 0.66% of 360,000 active | inhibition, % at 10 µM | TALL-104 LAMP-1 surface exposure, flow cytometry; cells stimulated with thapsigargin and PMA | AID 651702;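 active = inhibition above about 55%, limit read from the data; inconclusive = no clear call, values can overlap the other calls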
# Myeloid diff 2 = promotes myeloid progenitor differentiation; ER-HoxA9 myeloid progenitors, lysozyme-GFP differentiation, flow cytometry; calls only at 10 µM; 1% of 360,000 active;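 active = normalized GFP-positive differentiation at or above the plate's own cutoff, the solvent-only control mean plus 3 SD; inconclusive = no clear call, values can overlap the other calls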;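 note: cells exposed to compound for four days before flow analysis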
# ATG4B inhibitor = inhibitors of human ATG4B cysteine protease. Q9Y4P1. 0.51% of 340,000 active. ATG4B cleavage of LC3-PLA2, NBD-HPC fluorescence, 1 h. inhibition, % at 8.33 µM; in the data active = inhibition above about 40%
# Target sequence (Q9Y4P1 whole entry, looked up): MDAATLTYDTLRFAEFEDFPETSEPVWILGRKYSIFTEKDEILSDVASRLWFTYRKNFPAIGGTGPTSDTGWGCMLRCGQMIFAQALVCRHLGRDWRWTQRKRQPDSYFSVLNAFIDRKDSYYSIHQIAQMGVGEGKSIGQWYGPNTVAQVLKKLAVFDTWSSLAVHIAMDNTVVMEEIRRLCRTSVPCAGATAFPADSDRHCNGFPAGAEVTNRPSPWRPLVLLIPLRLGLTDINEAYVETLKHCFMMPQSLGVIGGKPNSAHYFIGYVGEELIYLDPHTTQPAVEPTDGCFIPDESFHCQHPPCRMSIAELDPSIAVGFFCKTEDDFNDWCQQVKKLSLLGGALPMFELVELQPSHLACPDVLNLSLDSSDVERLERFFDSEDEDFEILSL
# ABCB6 inh 2 = blocks the human ABCB6 transporter. AID 602162. Q9NP58. fluorescence ratio to DMSO, % at 10 µM. 0.19% of 360,000 active. K562-ABCB6 porphyrin accumulation, flow cytometry, 1 h; stronger effect = lower value;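 active = fluorescence ratio to DMSO below 75%, the collection mean minus 3 SD; inconclusive = too few cells collected in the well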;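 note: signal is porphyrin accumulated inside mitochondria; lower ratio means ABCB6 inhibition with less porphyrin fluorescence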
# ATG4B confirm = ATG4B (human) inhibition, single-dose confirmed; shares compounds with ATG4B inhibitor; ATG4B protease fluorescent substrate cleavage assay; inhibition, % at 8.33 µM; 92% of 320 active; in the data active = inhibition above about 39%
# PLA2 ctr = PLA2 (human) inhibition in ATG4B counter-screen; inhibition, % at 8.33 µM; 66% of 1,600 active; purified PLA2, NBD-C6-HPC fluorescence, 45 min; shares compounds with ATG4B inhibitor; in the data active = inhibition above about 50%
# Target sequence (P04054 whole entry, looked up): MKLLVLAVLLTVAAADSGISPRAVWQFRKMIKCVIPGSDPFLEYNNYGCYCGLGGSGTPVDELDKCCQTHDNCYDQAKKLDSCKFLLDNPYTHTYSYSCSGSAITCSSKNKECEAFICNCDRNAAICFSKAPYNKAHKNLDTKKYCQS
# A number is an active result; n = inactive; u = inconclusive; x = no result given. Shown are actives, neighbours in structure and some others; about 3.3% of the full set was active somewhere.
SMILES,NRP1-CendR mod,Arr AP2 block,Exocytosis inh,Myeloid diff 2,ATG4B inhibitor,ABCB6 inh 2,PLA2 ctr,others
CCOC(=O)C1=C(C)NC(=O)NC1c1ccccc1OCc1c(F)cccc1Cl (centres undefined),n,n,n,n,n,n,x,
S=c1[nH]nc(-c2ccccc2)n1/N=C/c1ccc(-c2ccccc2Cl)o1,n,n,n,n,42,n,58,
COc1ccc(C(=O)C2CCCN(Cc3ccc4nonc4c3)C2)c(OC)c1 (centres undefined),n,n,n,n,n,n,x,
Cc1ccc(O)c(-c2cc(-c3ccccc3[N+](=O)[O-])[nH]n2)c1,n,n,n,n,73.3,n,66.5,
COc1ccc(-n2c(SC(CN3CCCCC3)CN3CCCC3=O)nc3ccccc3c2=O)cc1 (centres undefined),n,n,n,n,63,n,67,
O=C(Cn1[nH]c(=O)c2ccccc2c1=O)NCCN1C(=O)S/C(=C\c2ccccc2)C1=O,n,n,n,n,n,n,x,
O=C(c1ccc(-n2cncn2)c2ccoc12)N1CCOCC1,n,x,n,n,x,n,x,
CNC(=O)Nc1cccc(-c2cc(-c3c(Cl)cccc3Cl)no2)c1,n,n,n,n,59,n,65,
Cc1ccccc1NC1=C/C(=N\S(=O)(=O)c2ccc(C(=O)O)cc2)c2ccccc2C1=O,24,n,n,n,59,n,n,ATG4B confirm=n
O=C(c1ccsc1)N1CCCC(Nc2ccc(F)c(F)c2)C1 (centres undefined),n,n,n,n,n,n,x,
Cc1cc(OC(=O)c2cccs2)ccc1C(C)C,n,n,n,n,42.5,n,n,ATG4B confirm=49.1
CN=C1SC(CC(=O)Nc2cc(Cl)ccc2Cl)C(=O)N1C (centres undefined),n,n,n,n,n,n,x,
C[C@H](CO)N1C[C@H](C)[C@@H](CN(C)C(=O)Nc2ccc(C(F)(F)F)cc2)Oc2ccc(NC(=O)Cc3ccccc3)cc2C1=O,n,n,n,n,n,n,x,
CCOC(=O)c1sc2ccccc2c1NC(=O)c1coc2ccccc2c1=O,n,n,n,n,53,n,n,
CC(C)[C@H](NC(=O)N1CC(=O)Nc2ccccc21)C(=O)N1CCC[C@H]1C(=O)O,n,n,n,n,n,n,x,
C/C(=N\NC(=O)c1ccc(OC2CCCC2)cc1)c1ccc(O)cc1,n,n,n,n,41.5,n,n,
Cc1ccc(C)c(C(O)c2ncc(-c3ccc(F)cc3)[nH]2)c1 (centres undefined),n,x,n,n,x,n,x,
Cc1sc(-n2c(C)cc(/C=C3\SC(=S)NC3=O)c2C)c(C#N)c1C,n,n,n,n,80.8,n,74.3,
CCCCCCCCCCCCCCC(O)C[N+](C)(CCO)CCO (centres undefined),n,n,n,x,42.7,n,n,ATG4B confirm=64.4
CC(NC(=O)COc1ccccc1-c1ccccc1)c1ccccc1 (centres undefined),n,n,n,n,42,n,52,
CCC(CC)CN1CCC(CN2C(=S)NC[C@@H]2CC(C)C)CC1,n,n,n,n,x,n,x,
COC(=O)c1sc(C(F)(F)F)c(-c2ccccc2)c1S(=O)(=O)N1CCCC1,n,n,n,n,n,n,x,
Cc1ccc(-c2csc(N/N=C/c3ccco3)n2)cc1,n,n,n,n,41,n,n,
COCc1ccc(C(=O)N2CCCC(Nc3ccc(C(C)C)cc3)C2)s1 (centres undefined),n,n,n,n,72.4,n,75.6,
COc1ccc(-n2cccc2/C=C2\C(=N)N3N=C(c4ccco4)SC3=NC2=O)cc1,n,n,n,n,40.4,n,n,ATG4B confirm=49.1
SMILES,NRP1-CendR mod,Arr AP2 block,Exocytosis inh,Myeloid diff 2,ATG4B inhibitor,ABCB6 inh 2,PLA2 ctr,others
Cc1ccc(OCc2cc(C(=O)NCc3cc(F)ccc3C)no2)cn1,n,n,n,n,50,n,54,
CN(c1cccc(Cl)c1)S(=O)(=O)c1cccc(C(=O)NC2=NCCS2)c1,n,n,n,n,n,n,x,
CCCCCCCOC(=O)C[N+](C)(C)CCOC1CC2CCC1(C)C2(C)C (centres undefined),n,n,n,n,53,n,n,ATG4B confirm=48
O=C(NCc1ccccc1)c1ccc2nc(-c3ccco3)c(-c3ccco3)nc2c1,n,n,n,n,44,n,n,
CCOC(=O)C1=C(c2ccccc2)NC(SCC(=O)Nc2cccc(C)c2)=C(C#N)C1c1ccco1 (centres undefined),n,n,n,n,48.4,n,55.0,
Cc1cc(C(C)(C)C)cc(S(=O)(=O)Nc2cccc(C(=O)O)c2)c1C,n,n,n,n,n,n,x,
Cc1cc(C)cc(OCC(=O)Nc2ccc(F)cc2)c1,n,n,n,n,n,n,x,
O=C(C[n+]1ccccc1)N/N=C/c1cccc(Cl)c1Cl,n,n,n,n,n,n,x,
O=C(CSc1ccc(Br)c2cccc(Cl)c12)Nc1ccc(S(=O)(=O)Nc2nccs2)cc1,n,n,n,x,48.4,n,52.9,
NC(=O)C1CCCc2c1n(Cc1ccccc1)c1ccccc21 (centres undefined),n,n,n,n,84,n,88,
O=C(CCc1nc2ccccc2c(=O)[nH]1)Nc1ccccc1N1CCCCC1,n,x,n,n,x,n,x,
COc1ccc(-c2c(C#N)sc(C(N)=O)c2-c2ccc(OC)cc2)cc1,n,n,n,n,82,n,85,
CC(C)c1ccc(NC2CCCN(C(=O)c3cccs3)C2)cc1 (centres undefined),n,n,n,n,76,n,73,
COc1ccc2c(c1OC)C(=O)OC2Nc1nc(-c2cccc([N+](=O)[O-])c2)cs1 (centres undefined),n,n,n,n,52.0,n,70.8,
CCC1=Nc2cc(C(=O)N3CCCCC3)ccc2Sc2ccc(C)cc21,n,n,n,n,52,n,57,
Cc1ccc(S(=O)(=O)Nc2nc3ccccc3nc2NCC2CCCO2)cc1C (centres undefined),n,n,n,n,n,n,x,
CN(C)C(=O)c1sccc1Oc1ccc(F)cc1[N+](=O)[O-],n,n,n,n,n,n,x,
Cn1c(-c2c(N)n(CCc3ccccc3)c3nc4ccccc4nc23)nc2ccccc21,n,n,n,n,n,n,x,
O=C(CN1CCN(Cc2ccccc2)CC1)Nc1ccc(N2CCOCC2)cc1,n,n,n,n,n,n,x,
CCOC(=O)c1ccc(NNC(=O)CC)c([N+](=O)[O-])c1,n,n,n,n,n,n,x,
Cc1c(C(=O)Nc2ccc(Oc3ccccc3)cc2)sc2nc3n(c(=O)c12)CCC3,n,n,n,n,n,n,x,
COc1ccccc1NS(=O)(=O)c1cccc(NC(=O)Nc2cccc(Cl)c2)c1,n,n,n,n,44,n,59,
